Source: PubChem BioAssay
Most compounds without a hit are left out; they make up all but 4.2% or so of the library.
GalR3 antag = blocks the human galanin receptor 3 | inhibition, % at 3 µM | HEK293 GalR3-CNG cAMP membrane potential fluorescence; galR3 body fused to GalR1 C-terminus | 0.44% of 360,000 active | AID 651719;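 active means inhibition above the screen-wide average plus 3 SD, cut at about 13% in these data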;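 further: forskolin and galanin both at EC90 stimulate the cells; cAMP rise reported by CNG channel membrane potential dye signal; 0% = forskolin plus galanin with DMSO and 100% = forskolin alone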
TAAR1 antagonist = human TAAR1 antagonism | inhibition, % at 3 µM | 1.5% of 360,000 active | CHO RD-HGA16 TAAR1, Fluo-8 calcium fluorescence, antagonist | Q96RJ0 | AID 624466;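 active means inhibition above a per-plate cutoff, the mean inhibition of test compounds on that plate plus 3 SD, cut at about 49% in these data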;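 further: 0% = DMSO plus EC80 beta-PEA response and 100% = DMSO alone without agonist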
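Test system: hTAAR1-expressing CHO RD-HGA16 cells, Gα16-coupled; Probe or stimulus: EC80 β-phenethylamine stimulus; Compound dosing: single nominal final test compound concentration of 3 µM; Timing: 140 s kinetic read after compound, 140 s after agonist; Signal: Fluo-8 calcium-sensitive fluorescence; Measure: % inhibition of agonist calcium response; Controls: DMSO and EC80 PEA controls.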
CHO parental Ca = signal in parental CHO cells, OX1R antagonist counter-screen. parental CHO-K1, ATP-induced calcium, Fluo-8 fluorescence. inhibition, % at 5.6 µM. 0.63% of 330,000 active;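 active means inhibition above that plate's mean sample inhibition plus 3 SD, cut at about 26% in these data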;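 further: 0% = ATP-challenged DMSO wells and 100% = DMSO wells without ATP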
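Test system: untransfected parental CHO cell line. Compound: one dose, 5.6 µM nominal. Detection: intracellular calcium via Fluo-8 no-wash fluorescent dye. Measure: % inhibition. Benchmarks: ATP-challenged DMSO wells low, unchallenged DMSO wells high.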
OX1R antag-1 = human HCRTR1 antagonism; O43613; CHO/OX1R cells, Fluo-8 calcium fluorescence, orexin A; inhibition, % at 5 µM; 0.43% of 330,000 active; AID 434989;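 active means inhibition above its plate's threshold, mean inhibition of all tested compounds on the plate plus 3 SD, cut at about 37% in these data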;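 further: 0% = orexin A challenge wells and 100% = SB-334867-A antagonist wells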
Target sequence (O43613 whole entry, looked up): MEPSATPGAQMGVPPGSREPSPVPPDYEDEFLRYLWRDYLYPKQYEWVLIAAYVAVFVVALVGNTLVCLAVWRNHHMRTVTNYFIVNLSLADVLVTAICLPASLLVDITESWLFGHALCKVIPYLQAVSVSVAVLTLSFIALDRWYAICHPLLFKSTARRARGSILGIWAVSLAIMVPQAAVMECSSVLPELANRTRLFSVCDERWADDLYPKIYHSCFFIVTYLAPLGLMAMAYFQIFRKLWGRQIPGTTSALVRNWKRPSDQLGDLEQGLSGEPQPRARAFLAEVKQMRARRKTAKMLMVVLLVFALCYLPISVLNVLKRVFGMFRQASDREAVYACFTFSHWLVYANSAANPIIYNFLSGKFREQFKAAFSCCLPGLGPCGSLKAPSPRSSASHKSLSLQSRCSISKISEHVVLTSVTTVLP
OX1R antag-2 = blocks the human orexin 1 receptor. inhibition, % at 6.6 µM. O43613. AID 485270. 1.8% of 330,000 active. OX1R-expressing cells, FRET antagonist read-out; in the data active means inhibition mostly above about 38%, no sharp cut-off; inactive means mostly below about 40%;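 further: 0% = agonist challenge alone and 100% = reference antagonist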
TAAR1 agonist = human TAAR1 agonism; Q96RJ0; CHO RD-HGA16 TAAR1, Fluo-8 calcium fluorescence; vehicle wells 0%, saturating PEA agonist 100%; activation, % at 3 µM; 0.99% of 360,000 active; AID 624467;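 active means activation above the mean activation of all test compounds in the run plus 3 SD, cut at about 38% in these data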
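Assay system: CHO-derived RD-HGA16 cells with stable Gα16 and human TAAR1; timing: 17-24 h seeding, 75 min 37 °C dye, 30 min RT; read-out: % activation from peak over basal fluorescence ratio, DMSO-to-PEA scaled; measured by: kinetic Fluo-8 calcium fluorescence; benchmarks: low control DMSO, high control PEA (EC100); doses: 3 µM single concentration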
TAAR1 nonsel count = counter-screen for TAAR1 antagonists: nonselective antagonists; shares compounds with TAAR1 antagonist; counterscreen cell line, calcium fluorescence, antagonist mode; inhibition, % at 3 µM; 77% of 2,400 active; AID 651780; in the data active means inhibition above about 22%;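 further: CHO-Ga16 host cells stimulated with ATP at an EC80 level; 0% = agonist EC80 plus vehicle and 100% = vehicle without agonist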
TAAR1 ant conf = human TAAR1 antagonism, confirmed. shares compounds with TAAR1 antagonist. TAAR1-expressing cells, fluorescence antagonist read-out. inhibition, % at 3 µM. 40% of 2,400 active. AID 651785; in the data active means inhibition above about 49%;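 further: CHO-Ga16 host cells challenged with agonist PEA near its EC80; 0% = agonist at EC80 plus vehicle and 100% = vehicle with no agonist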
Ga16 nonsel ag = counter-screen for TAAR1 antagonists: nonselective Ga16 agonists | shares compounds with TAAR1 antagonist | Ga16-expressing cells, calcium fluorescence, agonist counterscreen | activation, % at 3 µM | 18% of 2,400 active | AID 651953; in the data active means activation above about 12%;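 further: 0% = vehicle wells and 100% = saturating stimulus response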
TAAR1 ag count = counter-screen for human TAAR1 antagonists: TAAR1 agonists; hTAAR1 cell line, fluorescence activation, agonist mode; AID 651955; 2% of 2,400 active; activation, % at 3 µM; shares compounds with TAAR1 antagonist; in the data active means activation above about 37%;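 further: CHO cells stably expressing TAAR1 with calcium dye readout; 0% = DMSO vehicle and 100% = full agonist response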
* hit, by the source's call; . = not tested or not shown.

SMILES	GalR3 antag	TAAR1 antagonist	CHO parental Ca	OX1R antag-1	OX1R antag-2	TAAR1 agonist	TAAR1 nonsel count	TAAR1 ant conf	Ga16 nonsel ag	TAAR1 ag count
CN(c1cccc(NC(=O)COc2ccccc2)c1)S(C)(=O)=O	-0.8	-4.3	-4.7	-15.3	4.8	7.2	.	.	.	.
O=C(NCCn1cc(SCc2ccc(F)cc2)c2ccccc21)c1c(F)cccc1F	.	73.5*	42.1*	7.6	11.0	1.3	30.8*	47.9	6.5	5.7
Cc1cc(NC(=O)c2cc(-c3ccccn3)nc3c(Cl)cccc23)no1	-4.5	-10.2	-10.3	-6.8	27.8	-1.7	.	.	.	.
Cc1ccc(Nc2nc(NCc3cccs3)nc3ccsc23)c(C)c1	-5.9	76.2*	.	.	.	28.0	57.3*	65.5*	18.4*	26.4
O=C(NCc1cccs1)C1CC(O)CN1C(=O)Nc1ccccc1 (stereo not drawn)	-9.1	1.0	2.7	-8.2	12.4	0.4	.	.	.	.
CCOC(=O)[C@]12CCCC=C1N(Cc1ccccc1)C(=O)[C@H](CC(=O)NCc1cccc3ccccc13)C2	-3.7	30.1	.	.	.	6.2	.	.	.	.
COc1cc(C#N)ccc1OCC(=O)Nc1cccc(S(=O)(=O)N(C)c2ccccc2)c1	-2.9	73.6*	.	.	.	12.2	35.8*	48.7*	10.1	7.2
CCOc1ccccc1C(=O)Nc1ccc(S(=O)(=O)Nc2cc(OC)nc(OC)n2)cc1	-1.7	-7.2	-21.2	-17.2	25.6	-1.7	.	.	.	.
Cc1nc2ccccc2c2c(N)c3ccccc3n12	-7.7	56.4*	3.0	-17.2	10.1	10.3	22.3*	33.4	7.0	6.6
Cc1cccc(NC(=O)c2cc(-c3ccc(C)c(C)c3O)n[nH]2)c1	-9.6	15.4	.	.	.	4.4	.	.	.	.
CN=C(Nc1cc(C)nn1CCC#N)c1ccc(F)cc1	-3.4	-7.5	-6.4	-14.8	4.1	7.3	.	.	.	.
COc1ccc(C(=O)NC(=S)NNC(=O)c2ccco2)cc1	2.7	-8.5	3.5	-3.6	7.1	6.8	.	.	.	.
COc1ccc(C(C(=O)NCc2ccccc2)N(C(=O)c2snc(C(N)=O)c2N)c2ccccc2OC)cc1 (stereo not drawn)	-7.0	-23.1	-24.6	-20.9	5.1	5.1	.	.	.	.
CCOC(=O)C1=C(COC(=O)Cc2ccc(Cl)cc2)NC(=O)NC1C (stereo not drawn)	-6.3	60.2*	-15.2	-26.2	9.8	16.9	24.6*	41.7	7.5	4.7
CCN(CC)S(=O)(=O)c1ccc(/C=C/C(=O)Nc2cccc(F)c2)cc1	-5.4	57.7*	-2.3	-14.4	23.4	10.0	39.3*	61.9*	10.1	7.1
O=C(OCC(=O)N(Cc1ccccc1)Cc1ccccc1)c1ccccc1NCCO	-5.6	69.9*	-3.2	-21.1	12.5	8.4	34.5*	51.3*	6.7	3.8
CC(=O)Cc1nsc(NC(=O)c2ccc(-c3cc(C(F)(F)F)ccc3Cl)o2)n1	-6.3	-12.9	-1.7	4.2	8.0	0.7	.	.	.	.
Cc1noc(C)c1-c1ccc(C(=O)Nc2cccc(C(F)(F)F)c2)c2occc12	-6.9	52.8*	.	.	.	-0.7	21.2	39.7	2.9	2.6
CCN(CC)c1ncnc2scc(C3COc4ccccc4O3)c12 (stereo not drawn)	-2.7	53.2*	-8.1	-22.0	14.6	6.6	8.5	36.5	3.3	8.7
O=C(O)c1cccc(NS(=O)(=O)c2ccc3c4c(cccc24)C(=O)N3)c1	-7.3	-6.9	-7.9	-5.8	17.8	-2.6	.	.	.	.
COc1ccc2c(c1)c1nnc(SCC(=O)Nc3ccccc3F)nc1n2C	-5.9	-7.2	-14.7	-11.0	11.1	3.4	.	.	.	.
COc1ccc(NC(=O)NNC(=O)c2cc(C3CC3)nc3ccccc23)c(OC)c1	-1.4	-26.5	6.6	-10.7	9.7	3.1	.	.	.	.
CC1(c2ccccc2)NC(=O)N(CC(=O)Nc2cccc(/C=C/c3ccccn3)c2)C1=O (stereo not drawn)	-3.8	49.5*	-28.5	-19.9	33.2	8.5	15.4	33.2	6.1	10.0
CC(C)(C)c1ccc(O)c(N)c1	.	.	-6.7	-21.7	22.5	.	.	.	.	.
COc1ccc(-c2cc(C(=O)Nc3ccc(O)cc3)c3ccccc3n2)cc1OC	-2.7	62.3*	-3.2	-12.3	17.3	17.4	32.6*	47.5	10.8	9.3
O=c1[nH]c(CSc2nnc(-c3cccnc3)n2C2CCCCC2)nc2ccccc12	-1.5	65.0*	-3.2	-6.2	5.8	22.9	27.6*	55.9*	10.8	14.3
